From ChEMBL document CHEMBL1152672, “Side chain azasteroids and thiasteroids as sterol methyltransferase inhibitors in ergosterol biosynthesis” (2009)
Values after ≈ are worked out from the molar mass of the structure shown. Each block holds one compound with its values, some of them ahead of it. Active and inactive are the calls of the source. The calls are words filed in the database; no cut-off is given here.

Columns and labels:
[1] = target: T1, Sterol 24-C-methyltransferase (Yarrowia lipolytica) (UniProt Q6C2D9); test: Inhibition of Yarrowia lipolytica 24-SMT assessed as 5-dehydroepisterol-3-trimethylsilyl derivative at 0.06 ug/mL after 48 hrs by GC-MS analysis relative to untreated control; parameters: scale not given: the % may be the effect or the level left
T1 sequence (whole entry): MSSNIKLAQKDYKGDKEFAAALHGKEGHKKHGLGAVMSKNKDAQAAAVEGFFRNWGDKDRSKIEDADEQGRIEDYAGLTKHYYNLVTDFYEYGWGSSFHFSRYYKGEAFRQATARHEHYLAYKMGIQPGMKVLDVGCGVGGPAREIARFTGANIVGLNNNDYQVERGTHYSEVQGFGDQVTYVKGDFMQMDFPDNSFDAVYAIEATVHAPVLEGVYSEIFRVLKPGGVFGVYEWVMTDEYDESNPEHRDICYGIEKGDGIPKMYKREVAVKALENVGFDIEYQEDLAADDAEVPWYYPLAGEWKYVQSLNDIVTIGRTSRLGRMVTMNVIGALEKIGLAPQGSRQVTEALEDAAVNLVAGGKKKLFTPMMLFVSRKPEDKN
In short: (§1)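 Whole-cell sterol profiling. Y. lipolytica at 50,000 CFU/mL was exposed to compounds added from ethanol for 48 ± 2 h at 28 °C, and the MIC/2 and/or MIC/4 wells were used. Cells were pelleted and PBS-washed, then saponified in 1 M NaOH at 70 °C for 1 h. Sterols were extracted into TBME with a cholesterol internal standard and silylated to TMS ethers. GC-MS full scan, with each sterol given as % of total integrated quantifier-ion area.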

[2] = target: T1, Sterol 24-C-methyltransferase (Yarrowia lipolytica); test: Inhibition of Yarrowia lipolytica 24-SMT assessed as cholesta-7,24-dien-3-trimethylsilyl derivative at 0.2 ug/mL after 48 hrs by GC-MS analysis relative to untreated control; parameters: scale not given: the % may be the effect or the level left; in short: as §1
[3] = target: T1, Sterol 24-C-methyltransferase (Yarrowia lipolytica); test: Inhibition of Yarrowia lipolytica 24-SMT assessed as lanosterol-3-trimethylsilyl derivative at 0.2 ug/mL after 48 hrs by GC-MS analysis relative to untreated control; parameters: scale not given: the % may be the effect or the level left; in short: as §1
[4] = target: T1, Sterol 24-C-methyltransferase (Yarrowia lipolytica); test: Inhibition of Yarrowia lipolytica 24-SMT assessed as dehydroergosterol-3-trimethylsilyl derivative at 0.2 ug/mL after 48 hrs by GC-MS analysis relative to untreated control; parameters: scale not given: the % may be the effect or the level left; in short: as §1
[5] = target: T1, Sterol 24-C-methyltransferase (Yarrowia lipolytica); test: Inhibition of Yarrowia lipolytica 24-sterol C-methyltransferase assessed as ergosterol-3-trimethylsilyl derivative level at 0.06 ug/mL after 48 hrs by GC-MS analysis relative to untreated control; parameters: scale not given: the % may be the effect or the level left; in short: as §1
[6] = target: T1, Sterol 24-C-methyltransferase (Yarrowia lipolytica); test: Inhibition of Yarrowia lipolytica 24-SMT assessed as ergosterol-3-trimethylsilyl derivative level at 0.2 ug/mL after 48 hrs by GC-MS analysis relative to untreated control; parameters: scale not given: the % may be the effect or the level left; in short: as §1
[7] = target: T1, Sterol 24-C-methyltransferase (Yarrowia lipolytica); test: Inhibition of Yarrowia lipolytica 24-SMT assessed as cholesta-5,7,24-trien-3-trimethylsilyl derivative at 0.06 ug/mL after 48 hrs by GC-MS analysis relative to untreated control; parameters: scale not given: the % may be the effect or the level left; in short: as §1
[8] = target: T1, Sterol 24-C-methyltransferase (Yarrowia lipolytica); test: Inhibition of Yarrowia lipolytica 24-SMT assessed as cholesta-5,7,24-trien-3-trimethylsilyl derivative at 0.2 ug/mL after 48 hrs by GC-MS analysis relative to untreated control; parameters: scale not given: the % may be the effect or the level left; in short: as §1
[9] = test system: Yarrowia lipolytica; test: Antimicrobial activity against Yarrowia lipolytica after 48 hrs; assay type: functional
In short: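 Broth dilution MIC per DIN 58940-84. Log-phase Y. lipolytica in yeast extract/peptone/glucose medium, counted against a 0.5 McFarland standard (A570) and seeded at 50,000 CFU/mL in 2 mL wells. Compounds added from ethanol; final concentrations 2 to 0.06125 µg/mL unless otherwise stated. Plates incubated 48 ± 2 h at 28 °C. MIC is the lowest concentration with no visible growth.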

[10] = target: T1, Sterol 24-C-methyltransferase (Yarrowia lipolytica); test: Inhibition of Yarrowia lipolytica 24-SMT assessed as 5-dehydroepisterol-3-trimethylsilyl derivative at 0.2 ug/mL after 48 hrs by GC-MS analysis relative to untreated control; parameters: scale not given: the % may be the effect or the level left; in short: as §1
[11] = target: T1, Sterol 24-C-methyltransferase (Yarrowia lipolytica); test: Inhibition of Yarrowia lipolytica 24-SMT assessed as dehydroergosterol-3-trimethylsilyl derivative at 0.06 ug/mL after 48 hrs by GC-MS analysis relative to untreated control; parameters: scale not given: the % may be the effect or the level left; in short: as §1
[12] = test system: Yarrowia lipolytica; test: Antimicrobial activity against Yarrowia lipolytica by agar diffusion test; assay type: functional, organism-based
[13] = target: T1, Sterol 24-C-methyltransferase (Yarrowia lipolytica); test: Inhibition of Yarrowia lipolytica 24-SMT assessed as cholesta-7,24-dien-3-trimethylsilyl derivative at 1 ug/mL after 48 hrs by GC-MS analysis relative to untreated control; parameters: scale not given: the % may be the effect or the level left; in short: as §1
[14] = target: T1, Sterol 24-C-methyltransferase (Yarrowia lipolytica); test: Inhibition of Yarrowia lipolytica 24-sterol C-methyltransferase assessed as cholesta-5,7,24-trien-3-trimethylsilyl derivative at 1 ug/mL after 48 hrs by GC-MS analysis relative to untreated control; parameters: scale not given: the % may be the effect or the level left; in short: as §1
[15] = target: T1, Sterol 24-C-methyltransferase (Yarrowia lipolytica); test: Inhibition of Yarrowia lipolytica 24-SMT assessed as 5-dehydroepisterol-3-trimethylsilyl derivative at 1 ug/mL after 48 hrs by GC-MS analysis relative to untreated control; parameters: scale not given: the % may be the effect or the level left; in short: as §1
[16] = target: T1, Sterol 24-C-methyltransferase (Yarrowia lipolytica); test: Inhibition of Yarrowia lipolytica 24-SMT assessed as dehydroergosterol-3-trimethylsilyl derivative at 1 ug/mL after 48 hrs by GC-MS analysis relative to untreated control; parameters: scale not given: the % may be the effect or the level left; in short: as §1
[17] = target: T1, Sterol 24-C-methyltransferase (Yarrowia lipolytica); test: Inhibition of Yarrowia lipolytica 24-SMT assessed as cholesta-7,24-dien-3-trimethylsilyl derivative at 0.06 ug/mL after 48 hrs by GC-MS analysis relative to untreated control; parameters: scale not given: the % may be the effect or the level left; in short: as §1
[18] = target: T1, Sterol 24-C-methyltransferase (Yarrowia lipolytica); test: Inhibition of Yarrowia lipolytica 24-SMT assessed as zymosterol-3-trimethylsilyl derivative level at 0.06 ug/mL after 48 hrs by GC-MS analysis relative to untreated control; parameters: scale not given: the % may be the effect or the level left; in short: as §1
[19] = target: T1, Sterol 24-C-methyltransferase (Yarrowia lipolytica); test: Inhibition of Yarrowia lipolytica 24-SMT assessed as zymosterol-3-trimethylsilyl derivative level at 0.2 ug/mL after 48 hrs by GC-MS analysis relative to untreated control; parameters: scale not given: the % may be the effect or the level left; in short: as §1
[20] = target: T1, Sterol 24-C-methyltransferase (Yarrowia lipolytica); test: Inhibition of Yarrowia lipolytica 24-sterol C-methyltransferase assessed as ergosterol-3-trimethylsilyl derivative level at 2 ug/mL after 48 hrs by GC-MS analysis relative to untreated control; parameters: scale not given: the % may be the effect or the level left; in short: as §1
[21] = target: T1, Sterol 24-C-methyltransferase (Yarrowia lipolytica); test: Inhibition of Yarrowia lipolytica 24-SMT assessed as cholesta-7,24-dien-3-trimethylsilyl derivative at 2 ug/mL after 48 hrs by GC-MS analysis relative to untreated control; parameters: scale not given: the % may be the effect or the level left; in short: as §1
[22] = target: T1, Sterol 24-C-methyltransferase (Yarrowia lipolytica); test: Inhibition of Yarrowia lipolytica 24-SMT assessed as cholesta-5,7,24-trien-3-trimethylsilyl derivative at 8 ug/mL after 48 hrs by GC-MS analysis relative to untreated control; parameters: scale not given: the % may be the effect or the level left; in short: as §1
[23] = target: T1, Sterol 24-C-methyltransferase (Yarrowia lipolytica); test: Inhibition of Yarrowia lipolytica 24-SMT assessed as dehydroergosterol-3-trimethylsilyl derivative at 2 ug/mL after 48 hrs by GC-MS analysis relative to untreated control; parameters: scale not given: the % may be the effect or the level left; in short: as §1
[24] = target: T1, Sterol 24-C-methyltransferase (Yarrowia lipolytica); test: Inhibition of Yarrowia lipolytica 24-SMT assessed as 5-dehydroepisterol-3-trimethylsilyl derivative at 2 ug/mL after 48 hrs by GC-MS analysis relative to untreated control; parameters: scale not given: the % may be the effect or the level left; in short: as §1
[25] = target: T1, Sterol 24-C-methyltransferase (Yarrowia lipolytica); test: Inhibition of Yarrowia lipolytica 24-SMT assessed as 5-dehydroepisterol-3-trimethylsilyl derivative at 8 ug/mL after 48 hrs by GC-MS analysis relative to untreated control; parameters: scale not given: the % may be the effect or the level left; in short: as §1
[26] = target: T1, Sterol 24-C-methyltransferase (Yarrowia lipolytica); test: Inhibition of Yarrowia lipolytica 24-SMT assessed as cholesta-5,7,24-trien-3-trimethylsilyl derivative at 2 ug/mL after 48 hrs by GC-MS analysis relative to untreated control; parameters: scale not given: the % may be the effect or the level left; in short: as §1
[27] = target: T1, Sterol 24-C-methyltransferase (Yarrowia lipolytica); test: Inhibition of Yarrowia lipolytica 24-SMT assessed as cholesta-7,24-dien-3-trimethylsilyl derivative at 8 ug/mL after 48 hrs by GC-MS analysis relative to untreated control; parameters: scale not given: the % may be the effect or the level left; in short: as §1
[28] = target: T1, Sterol 24-C-methyltransferase (Yarrowia lipolytica); test: Inhibition of Yarrowia lipolytica 24-SMT assessed as dehydroergosterol-3-trimethylsilyl derivative at 8 ug/mL after 48 hrs by GC-MS analysis relative to untreated control; parameters: scale not given: the % may be the effect or the level left; in short: as §1

Activity [13]: 4.5%
Activity [14]: 68%
Activity [15]: 3.1%
MIC [9]: > 2 µg/mL
Activity [16]: 24.3%
SMILES: C[C@H](CNCCN(C)C)[C@H]1CC[C@H]2C3=CC[C@H]4C[C@@H](O)CC[C@]4(C)[C@H]3CC[C@]12C

Activity [17]: 1.6%
Activity [18]: 0.4%
Activity [1]: 3.8%
Activity [5]: 4.9%
Activity [7]: 20.4%
MIC [9]: 0.25 µg/mL (≈ 0.622 µM)
Activity [11]: 68.9%
SMILES: CCCCCNC[C@@H](C)[C@H]1CC[C@H]2C3=CC[C@H]4C[C@@H](O)CC[C@]4(C)[C@H]3CC[C@]12C

Activity [20]: 2.7%
Activity [21]: 2%
Activity [22]: 65.4%
Activity [23]: 66.4%
Activity [24]: 3.3%
Activity [25]: 2.3%
MIC [9]: > 2 µg/mL
Activity [26]: 25.6%
Activity [27]: 5.1%
Activity [28]: 27.2%
SMILES: C[C@H](CNCCCN(C)C)[C@H]1CC[C@H]2C3=CC[C@H]4C[C@@H](O)CC[C@]4(C)[C@H]3CC[C@]12C

Activity [2]: 2.4%
Activity [3]: 0.3%
Activity [4]: 73.3%
Activity [19]: 1.4%
Activity [8]: 18%
MIC [9]: 0.5 µg/mL
Activity [10]: 4.6%
SMILES: CC(C)C(C)NC[C@@H](C)[C@H]1CC[C@H]2C3=CC[C@H]4C[C@@H](O)CC[C@]4(C)[C@H]3CC[C@]12C (mixture of isomers)

Further lines, the compound ahead of its results:

SMILES: C[C@H](/C=C/c1cccc[n+]1C)[C@H]1CC[C@H]2C3=CCC4C[C@@H](O)CC[C@]4(C)[C@H]3CC[C@]12C.[I-] (some centres undefined)
Activity [1]: 0.7%
Activity [2]: 4.3%
Activity [3]: 0.3%
Activity [4]: 7%
Activity [5]: 15%
Activity [6]: 4.1%
Activity [7]: 2.2%
Activity [8]: 83.4%
MIC [9]: 1 µg/mL
Activity [10]: 1%
Activity [11]: 82.1%

SMILES: CCCCCCCCCCCCNC[C@@H](C)[C@H]1CC[C@H]2C3=CC[C@H]4C[C@@H](O)CC[C@]4(C)[C@H]3CC[C@]12C
MIC [12]: inactive

SMILES: CCCCN(C)C[C@@H](C)[C@H]1CC[C@H]2C3=CC[C@H]4C[C@@H](O)CC[C@]4(C)[C@H]3CC[C@]12C
Activity [2]: 5.6%
Activity [3]: 0.4%
Activity [4]: 37.4%
Activity [19]: 4.2%
Activity [8]: 48.2%
MIC [9]: 0.5 µg/mL (≈ 1.24 µM)
Activity [10]: 4.2%

SMILES: C[C@H](/C=C/c1ccncc1)[C@H]1CC[C@H]2C3=CCC4C[C@@H](O)CC[C@]4(C)[C@H]3CC[C@]12C (some centres undefined)
MIC [12]: inactive
